Experimental data: PMC5621765 (Nature biomedical engineering, 2017)

Key:
[1] = system: OVCAR-8 conditioned media; assay: Cleavage of MMP9 substrate by OVCAR-8 conditioned media; format: biochemical, human
mouse MMP9 = mouse MMP9 (Mus musculus, UniProt P41245); assay: Cleavage of substrate by mouse MMP9; format: biochemical
OVCAR-8 tumour nodules = assay: HE4 blood ELISA in orthotopic OVCAR-8 ovarian cancer model; format: in vivo, mouse; settings: blood biomarker, plasma ELISA; n = 10
Summary of the method: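 Female NCr nude mice, 3–4 weeks old, were injected intraperitoneally with 2 × 10⁶ luciferase-expressing OVCAR-8 cells; tumour burden was followed by IVIS luminescence. About 200 μL blood was spiked with EDTA to a final 5 mM and cells were pelleted. Plasma was stored at -20 °C, then HE4 measured by quantikine ELISA per kit protocol.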

mouse MMP9, sequence (P41245 108-730): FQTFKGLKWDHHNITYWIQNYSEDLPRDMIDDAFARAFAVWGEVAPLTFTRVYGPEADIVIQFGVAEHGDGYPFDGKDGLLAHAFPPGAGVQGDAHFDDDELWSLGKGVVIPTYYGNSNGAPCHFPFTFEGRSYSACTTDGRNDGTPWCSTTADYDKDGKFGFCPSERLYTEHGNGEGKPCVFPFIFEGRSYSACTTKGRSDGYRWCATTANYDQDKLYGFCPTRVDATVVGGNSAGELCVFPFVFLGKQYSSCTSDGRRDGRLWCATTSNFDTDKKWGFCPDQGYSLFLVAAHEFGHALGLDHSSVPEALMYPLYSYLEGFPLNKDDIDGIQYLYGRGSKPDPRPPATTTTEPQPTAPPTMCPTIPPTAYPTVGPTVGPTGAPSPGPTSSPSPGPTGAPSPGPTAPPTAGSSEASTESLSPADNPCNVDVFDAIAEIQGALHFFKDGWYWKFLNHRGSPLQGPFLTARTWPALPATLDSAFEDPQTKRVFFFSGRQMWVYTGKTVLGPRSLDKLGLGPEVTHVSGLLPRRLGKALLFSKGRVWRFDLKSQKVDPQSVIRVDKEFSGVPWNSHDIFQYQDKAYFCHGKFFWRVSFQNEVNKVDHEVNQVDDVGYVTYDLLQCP

CNC(=O)[C@@H](NC(=O)[C@H](CC(C)C)[C@H](O)C(=O)NO)C(C)(C)C [Marimistat, reference compound] was tested, and the “inhibition of cleavage of MMP9 substrate by OVCAR-8 conditioned media” value [1] was “can be inhibited”.

In the case of “5FAM-GGPLGVRGKK(CPQ2)-PEG2-C [MMP9 substrate]”, the “cleavage by OVCAR-8 conditioned media” value [1] is reported as “can cleave” and the “cleavage by mouse MMP9” value (mouse MMP9) is reported as “cleaves”.

B1: HE4: clinical blood biomarker secreted by OVCAR-8 cells, measured by ELISA as comparator diagnostic (protein, UniProt Q14508 31-124, looked up)
WAP four-disulfide core …: EKTGVCPELQADQNCTQECVSDSECADNLKCCSAGCATFCSLPNDKEGSCPQVNINFPQLGLCRDQCQVDSQCPGQMKCCRNGCGKVSCVTPNF
With B1 the “ROC-AUC at 2-weeks” value (OVCAR-8 tumour nodules) was 0.51 and the “ROC-AUC at 3-weeks” value (OVCAR-8 tumour nodules) was 0.93.
